Assay [1] deals with T1, Serine/threonine-protein kinase B-raf (Homo sapiens, UniProt P15056, V600E). Briefly: Inhibition of BRAF V600E mutant. The method, boiled down: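 Purified, isolated V600E BRAF enzyme assayed in vitro; potency reported as IC50.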
Assay [2] addresses T1, Serine/threonine-protein kinase B-raf. Briefly: Inhibition of BRAF V600E mutant-mediated ERK phosphorylation in human WM266.4 cells. In kind it is cell-based. In outline:
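Cellular pathway read-out: ERK phosphorylation (pERK) was measured in WM266.4 melanoma cells and reported as an IC50.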

The nature of assay [3]: Growth inhibition of human WM266.4 cells expressing BRAF V600E mutant after 5 days by SRB assay. In kind it is functional. As to conditions: WM 266-4, 120 h. The method, boiled down:
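WM266.4 human melanoma cells, which are driven by mutant BRAF, were assayed for proliferation by sulforhodamine B (SRB) staining; the value is a GI50.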
(In general: Sulforhodamine B stains cellular protein and so reports cell mass.)

The next assay concerns WM1361. Put plainly: Growth inhibition of human WM1361 cells expressing NRAS mutant after 5 days by SRB assay. It counts as functional, cell-based.

From ChEMBL document CHEMBL1136991, “Novel potent BRAF inhibitors: toward 1 nM compounds through optimization of the central phenyl ring” (J Med Chem, 2009) come the findings set out here.

A word on the IC50: it is the midpoint of a concentration-inhibition curve. Read a high IC50 as weaker potency in that assay. One may read the GI50 as the concentration at which growth is held to half of that of the control.

Active and inactive are the calls of the source. The calls are words filed in the database; no cut-off is given here. Some results are limits rather than exact numbers.

T1 sequence (P15056 2-766 V600E limits assumed): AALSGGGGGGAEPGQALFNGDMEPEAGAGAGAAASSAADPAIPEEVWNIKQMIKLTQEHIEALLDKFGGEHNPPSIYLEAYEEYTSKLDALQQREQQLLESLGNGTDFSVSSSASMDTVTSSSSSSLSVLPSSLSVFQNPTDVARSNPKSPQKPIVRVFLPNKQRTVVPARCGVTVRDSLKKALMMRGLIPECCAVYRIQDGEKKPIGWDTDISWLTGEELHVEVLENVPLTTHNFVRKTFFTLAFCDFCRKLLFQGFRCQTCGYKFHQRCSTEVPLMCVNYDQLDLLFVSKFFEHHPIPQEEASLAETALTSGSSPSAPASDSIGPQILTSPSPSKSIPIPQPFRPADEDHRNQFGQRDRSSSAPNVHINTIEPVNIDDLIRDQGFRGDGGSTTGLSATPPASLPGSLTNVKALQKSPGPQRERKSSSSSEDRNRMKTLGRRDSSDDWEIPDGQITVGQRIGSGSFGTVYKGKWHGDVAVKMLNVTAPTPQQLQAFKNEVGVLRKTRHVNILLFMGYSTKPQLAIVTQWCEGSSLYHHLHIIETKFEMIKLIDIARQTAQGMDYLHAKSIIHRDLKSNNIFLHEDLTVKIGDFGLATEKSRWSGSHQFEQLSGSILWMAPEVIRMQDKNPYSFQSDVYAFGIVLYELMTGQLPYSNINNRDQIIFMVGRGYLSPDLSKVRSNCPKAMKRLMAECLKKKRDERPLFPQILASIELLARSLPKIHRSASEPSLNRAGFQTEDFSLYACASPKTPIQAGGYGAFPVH

In the case of `Cn1c(=O)[nH]c2c(Oc3ccc(NC(=O)Nc4cc(C(F)(F)F)ccc4F)c4ccccc34)ccnc21`, the IC50 came out at 167 nM in assay [1] and 2000 nM in assay [2]. The same compound yielded a GI50 in assay [3] of 730 nM.

Consider `CSc1cc(Oc2ccnc3[nH]c(=O)[nH]c23)ccc1NC(=O)Nc1cc(C(F)(F)F)ccc1F`, for which the values for the IC50 in assay [1] and in assay [2] were 12 nM and 3060 nM, respectively. Growth in assay [3] was halved (GI50) at 2600 nM.

Regarding `Cn1c(=O)[nH]c2nccc(Oc3ccc(NC(=O)Nc4cccc(C(C)(C)C)c4)c4ccccc34)c21`, the IC50 stood at 37 nM in assay [1] and 1060 nM in assay [2]. In addition, the GI50 in assay [3] worked out at 1130 nM.

Take `CSc1cc(Oc2ccnc3[nH]c(=O)[nH]c23)ccc1NC(=O)Nc1ccc(Cl)c(C(F)(F)F)c1`: the 50% inhibitory concentration (IC50) in assay [1] worked out at 1 nM; in assay [2] it was 610 nM. For the same compound, in assay [3], halving of growth (GI50) required 470 nM.

As to `Cn1c(=O)[nH]c2nccc(Oc3ccc(NC(=O)Nc4cc(C(F)(F)F)ccc4F)c4ccccc34)c21`, the IC50 in assay [1] worked out at 17 nM; in assay [2] it was 810 nM. The same compound registered a GI50 in assay [3] of 490 nM.

`O=C(Nc1cc(C(F)(F)F)ccc1N1CCOCC1)Nc1ccc(Oc2ccnc3[nH]c(=O)[nH]c23)c2ccccc12`: the IC50 came out at 14 nM in assay [1] and 346 nM in assay [2]. This compound gave a GI50 in assay [3] of 291 nM.

`CS(=O)(=O)c1cc(Oc2ccnc3[nH]c(=O)[nH]c23)ccc1NC(=O)Nc1ccc(Cl)c(C(F)(F)F)c1`: the IC50 in assay [1] worked out at 90 nM; in assay [2] it was 11000 nM. Besides, the concentration for 50% growth inhibition (GI50) in assay [3] came out at 11900 nM.

As to `O=C(Nc1cccc(C(F)(F)F)c1)Nc1ccc(Oc2ccnc3[nH]c(=O)[nH]c23)cc1F`, the IC50 in assay [1] is 12 nM; in assay [2], 3450 nM. For the same compound, the GI50 in assay [3] was determined as 1610 nM.

As for `O=C(Nc1ccc(Cl)c(C(F)(F)F)c1)Nc1ccc(Oc2ccnc3[nH]c(=O)[nH]c23)cc1Cl`, the IC50 in assay [1] turned out to be 23 nM; in assay [2], 1330 nM. This compound also came in with a GI50 in assay [3] of 2000 nM.

In the case of `Cn1c(=O)[nH]c2c(Oc3ccc(NC(=O)Nc4cccc(C(C)(C)C)c4)c4ccccc34)ccnc21`, the IC50 in assay [1] is 430 nM; in assay [2], 46000 nM. Further, in assay [3], the GI50 was above 100000 nM.

In the case of `O=C(Nc1cccc(SC(F)(F)F)c1)Nc1ccc(Oc2ccnc3[nH]c(=O)[nH]c23)cc1F`, the IC50 was 7 nM in assay [1] and 4150 nM in assay [2]. The same compound had a GI50 in assay [3] of 1190 nM.

For the compound `Cn1c(=O)[nH]c2nccc(Oc3ccc(NC(=O)c4cccc(SC(F)(F)F)c4)c4ccccc34)c21`, the concentration for half-maximal inhibition (IC50) in assay [1] amounted to 4600 nM; in assay [2], 18400 nM. Further, in assay [3], the GI50 turned out to be 7600 nM.

As for `O=C(Nc1cccc(C(F)(F)F)c1)Nc1ccc(Oc2ccnc3[nH]c(=O)[nH]c23)c2ccccc12`, the IC50 stood at 6 nM in assay [1] and 1910 nM in assay [2]. It took 320 nM to inhibit growth in assay [3] by half (GI50).

As to `Cn1c(=O)[nH]c2c(Oc3ccc(NC(=O)Nc4ccc(Cl)c(C(F)(F)F)c4)c4ccccc34)ccnc21`, the figures for the IC50 in assay [1] and in assay [2] were 156 nM and 3140 nM, respectively. Besides, the GI50 in assay [3] came out at 2300 nM.

For `COc1cc(NC(=O)Nc2ccc(Cl)c(C(F)(F)F)c2)ccc1Oc1ccnc2[nH]c(=O)[nH]c12`, the results for the IC50 in assay [1] and in assay [2] were 25 nM and 5500 nM, respectively. Also, it took 6200 nM to inhibit growth in assay [3] by half (GI50).

Consider `CNC(=O)c1cc(Oc2ccc(NC(=O)Nc3ccc(Cl)c(C(F)(F)F)c3)cc2)ccn1`, for which, in the assay with WM1361, the result was inactive.

For `O=C(Nc1ccc(Oc2ccnc3[nH]c(=O)[nH]c23)c(F)c1)Nc1ccc(Cl)c(C(F)(F)F)c1`, the IC50 in assay [1] stood at 47 nM; in assay [2] it was 34000 nM.

For the compound `COc1cc(NC(=O)Nc2cccc(C(F)(F)F)c2)ccc1Oc1ccnc2[nH]c(=O)[nH]c12`, the results for the IC50 in assay [1] and in assay [2] were 16 nM and 29400 nM, respectively. In assay [3], this compound registered a GI50 above 100000 nM.

Take `Cn1c(=O)[nH]c2nccc(Oc3ccc(NC(=O)c4cccc(OC(F)(F)F)c4)c4ccccc34)c21`: the IC50 in assay [1] was determined as 5200 nM; in assay [2] it was 31000 nM. Besides, the GI50 in assay [3] was 12000 nM.

Turning to `O=C(Nc1cccc(F)c1)Nc1ccc(Oc2ccnc3[nH]c(=O)[nH]c23)c2ccccc12`, the IC50 turned out to be 37 nM in assay [1] and 214 nM in assay [2]. Moreover, it took 290 nM to inhibit growth in assay [3] by half (GI50).

Consider `O=C(Nc1ccc(Cl)c(C(F)(F)F)c1)Nc1ccc(Oc2ccnc3[nH]c(=O)[nH]c23)c2ccccc12`, for which the figures for the IC50 in assay [1] and in assay [2] were 30 nM and 559 nM, respectively. For the same compound, the GI50 in assay [3] amounted to 470 nM.

For the compound `O=C(Nc1ccc(F)c(F)c1)Nc1ccc(Oc2ccnc3[nH]c(=O)[nH]c23)c2ccccc12`, the IC50 in assay [1] was 220 nM; in assay [2], above 100000 nM. The same compound showed a GI50 in assay [3] of 5500 nM.

In the case of `CN(C)c1cc(Oc2ccnc3[nH]c(=O)[nH]c23)ccc1NC(=O)Nc1ccc(Cl)c(C(F)(F)F)c1`, the IC50 stood at 10000 nM in assay [1] and 20700 nM in assay [2]. The same compound returned a GI50 in assay [3] of 5340 nM.

As to `Cc1c(NC(=O)Nc2ccc(Cl)c(C(F)(F)F)c2)ccc(Oc2ccnc3[nH]c(=O)[nH]c23)c1C`, the IC50 was 56 nM in assay [1] and 3900 nM in assay [2]. In assay [3], this compound yielded a GI50 of 2000 nM.

Regarding `Cc1cc(Oc2ccnc3[nH]c(=O)[nH]c23)ccc1NC(=O)Nc1ccc(Cl)c(C(F)(F)F)c1`, the IC50 in assay [1] came out at 37 nM; in assay [2], 4720 nM. In assay [3], this compound showed a GI50 of 5900 nM.

For the compound `O=C(Nc1ccc(Cl)c(C(F)(F)F)c1)Nc1ccc(Oc2ccnc3[nH]c(=O)[nH]c23)cc1-c1ccccc1`, the 50% inhibitory concentration (IC50) in assay [1] was 6500 nM; in assay [2], above 100000 nM. In assay [3], this compound came in with a GI50 of 5100 nM.

In the case of `O=C(Cc1cccc(C(F)(F)F)c1)Nc1ccc(Oc2ccnc3[nH]c(=O)[nH]c23)c2ccccc12`, the IC50 was above 10000 nM in assay [1] and above 100000 nM in assay [2].

On to `O=C(Nc1ccc(Cl)c(C(F)(F)F)c1)Nc1ccc(Oc2ccnc3[nH]c(=O)[nH]c23)cc1C(F)(F)F`, for which the values for the IC50 in assay [1] and in assay [2] were 22 nM and 3580 nM, respectively. Besides, in assay [3], the 50% growth inhibitory concentration (GI50) worked out at 930 nM.

Turning to `O=C(Nc1ccc(Oc2ccnc3[nH]c(=O)[nH]c23)cc1F)Nc1cc(C(F)(F)F)ccc1F`, the IC50 in assay [1] came to 7 nM; in assay [2] it was 1290 nM. The same compound registered a GI50 in assay [3] of 1150 nM.

In the case of `O=C(Nc1ccc(Oc2ccnc3[nH]c(=O)[nH]c23)cc1)Nc1ccc(Cl)c(C(F)(F)F)c1`, in assay [2], the IC50 came out at 2390 nM. In assay [3], this compound displayed a concentration for 50% growth inhibition (GI50) of 4200 nM.

As to `Cn1c(=O)[nH]c2nccc(Oc3ccc(NC(=O)Nc4cccc(SC(F)(F)F)c4)c4ccccc34)c21`, the IC50 stood at 24 nM in assay [1] and 1460 nM in assay [2]. The GI50 in assay [3] was determined as 1200 nM.

Regarding `Cn1c(=O)[nH]c2nccc(Oc3ccc(NC(=O)Nc4cccc(C(F)(F)F)c4)c4ccccc34)c21`, the IC50 worked out at 10 nM in assay [1] and 600 nM in assay [2]. Also, growth in assay [3] was halved (GI50) at 810 nM.

For the compound `O=C(Cc1cccc(OC(F)(F)F)c1)Nc1ccc(Oc2ccnc3[nH]c(=O)[nH]c23)c2ccccc12`, the values for the IC50 in assay [1] and in assay [2] were above 10000 nM and above 100000 nM, respectively. The compound further had a GI50 in assay [3] of 3100 nM.

`Cn1c(=O)[nH]c2nccc(Oc3ccc(NC(=O)Nc4ccc(Cl)c(C(F)(F)F)c4)c(F)c3)c21`: the concentration for half-maximal inhibition (IC50) was found to be 10 nM in assay [1] and 21000 nM in assay [2]. Further, it took 100000 nM to inhibit growth in assay [3] by half (GI50).

Regarding `COc1cc(Oc2ccnc3[nH]c(=O)[nH]c23)ccc1NC(=O)Nc1ccc(Cl)c(C(F)(F)F)c1`, the IC50 in assay [1] is 106 nM; in assay [2], above 100000 nM.

As to `O=C(Nc1ccc(Cl)c(C(F)(F)F)c1)Nc1ccc(Oc2ccnc3[nH]c(=O)[nH]c23)cc1F`, the IC50 in assay [1] worked out at 8 nM; in assay [2] it was 2170 nM. Moreover, in assay [3], growth was halved (GI50) at 1530 nM.

For the compound `Cn1c(=O)[nH]c2nccc(Oc3ccc(NC(=O)Nc4ccc(Cl)c(C(F)(F)F)c4)c4ccccc34)c21`, the IC50 in assay [1] worked out at 23 nM; in assay [2], 770 nM. This compound had a GI50 in assay [3] of 1040 nM.

For the compound `Cc1cc(NC(=O)Nc2ccc(Cl)c(C(F)(F)F)c2)ccc1Oc1ccnc2[nH]c(=O)[nH]c12`, the IC50 in assay [1] turned out to be 23 nM; in assay [2], 59000 nM. In assay [3], this compound yielded a GI50 of 1790 nM.
